From ChEMBL document CHEMBL1140917, “Structure-activity relationships of antitubercular nitroimidazoles. 1. Structural features associated with aerobic and anaerobic activities of 4- and 5-nitroimidazoles” (2009)
Converted amounts (≈) assume the structure as drawn.

Legend:
[1] = tested on: Mycobacterium tuberculosis; experiment: Antimycobacterial activity against wild type Mycobacterium tuberculosis H37Rv ATCC 27294 after 2 weeks; type: functional; details: 336 h
In short: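 Aerobic MIC99: Mtb H37Rv grown to OD 0.5 in 7H9 broth with 0.05% Tween 80, 0.2% glycerol, ADC; diluted 1:1000. Compounds from DMSO stocks, 2-fold series giving 8 dilutions (1000 μM – 7.8 μM). 2 weeks at 37°C, growth read macroscopically; MIC99 = concentration preventing 99% growth. Three independent determinations.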

[2] = tested on: Mycobacterium tuberculosis; experiment: Ratio of Kcat/Km for Mycobacterium tuberculosis F420-dependent nitroreductase by Michaelis-Menten equation; parameters: unit not given here
In short: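 MBP-tagged Rv3547 (Ddn) expressed in E. coli (300 μM IPTG, 37 °C), amylose-affinity purified. F420H2 made enzymatically with Mtb FGD1, which was heat-inactivated (55°C, 15 min) and removed by ultrafiltration. Reactions in phosphate buffer pH 7.4, 50 μM F420, 0.6 μM enzyme, varying nitroimidazole concentrations, 25°C. Initial rates from absorbance gain at 400 nm (ε400 = 25.71 mM−1 cm−1).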

[3] = tested on: Mycobacterium tuberculosis; experiment: Antimycobacterial activity against wild type Mycobacterium tuberculosis H37Rv NRP-2 stage after 3 weeks under anaerobic condition; type: functional
In short: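 Early-log Mtb in glycerol-free Dubos broth diluted 100-fold, sealed tubes (headspace ratio 0.5), stirred 180 rpm 20 days to NRP-2 (methylene blue reference). Cells exposed to two-fold drug dilutions (1.95-500 μM) with DMSO control, anaerobically at 37°C for 7 days. Washed thrice, serially diluted, spotted on 7H11 agar; after 3 weeks at 37°C, MAC = 90% reduction in visible growth.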

Compound	MIC [1]	kcat/Km [2]	MAC [3]
COc1nc([N+](=O)[O-])cn1CCOCc1ccc(OC(F)(F)F)cc1	6.25 µM (≈ 2.26 µg/mL)	0.03	250 µM
Cc1ncc([N+](=O)[O-])n1CCO [METRONIDAZOLE]	> 300 µM		62.5 µM
O=[N+]([O-])c1cnc2n1C[C@H](OCc1ccc(OC(F)(F)F)cc1)CO2	4 µM (≈ 1.44 µg/mL)	0.0817	31.25 µM
O=[N+]([O-])c1cn2c(n1)OC[C@@H](O)C2	> 100 µM	0.005	250 µM
FC(F)(F)Oc1ccc(CO[C@@H]2COc3nccn3C2)cc1	> 160 µM		>500 µM
O=[N+]([O-])c1cn2c(n1)OC[C@@H](OCc1ccc(OC(F)(F)F)cc1)C2 [PRETOMANID]	0.8 µM (≈ 0.287 µg/mL)	0.145	8 µM
CO[C@@H]1COc2nc([N+](=O)[O-])cn2C1	> 125 µM	0.0079	250 µM
Cc1nc([N+](=O)[O-])cn1CCOCc1ccc(OC(F)(F)F)cc1	> 145 µM		>500 µM
Cc1nc([N+](=O)[O-])cn1CCO	> 300 µM		>500 µM
O=[N+]([O-])c1cn2c(n1)C=C[C@@H](OCc1ccc(OC(F)(F)F)cc1)C2	25 µM (≈ 8.88 µg/mL)	0.0476	62.5 µM
O=[N+]([O-])c1cnc2n1C[C@H](O)CC2	> 100 µM		>500 µM
Cc1ncc([N+](=O)[O-])n1CCOCc1ccc(OC(F)(F)F)cc1	> 145 µM	0.005	250 µM
O=[N+]([O-])c1cnc2n1C[C@H](O)CO2	12.5 µM (≈ 2.31 µg/mL)	0.003	125 µM
O=[N+]([O-])c1cnc2n1C[C@@H](O)CC2	> 100 µM		>100 µM
O=[N+]([O-])c1cn2c(n1)CC[C@@H](OCc1ccc(OC(F)(F)F)cc1)C2	25 µM (≈ 8.93 µg/mL)	0.0235	250 µM
COc1ncc([N+](=O)[O-])n1CCO	> 100 µM		>500 µM
